CAL PDZ FP-1 = untagged CAL PDZ binding inhibitors, primary screen, biochemical, fluorescence polarization, HTS; Golgi-associated PDZ and coiled-coil motif-containing protein (Homo sapiens), Q9HD26; purified CAL PDZ, TMR-peptide fluorescence polarization, 1 h; inhibition, % at 24.9 µM; 300,000 tested, 0.92% active; AID 602252, 2012;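 active = mean inhibition of at least 30% with at least half of replicates also reaching 30%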;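 also: 0% = DMSO neutral control and 100% = excess unlabeled competitor peptide PRC23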
CAL PDZ FP-2 = CAL PDZ peptide-binding inhibitors, primary screen, biochemical, fluorescence polarization, Cer-tagged CAL PDZ, HTS | Golgi-associated PDZ and coiled-coil motif-containing protein (Homo sapiens), Q9HD26 | purified CAL PDZ, TMR-peptide fluorescence polarization, 1 h | inhibition, % at 20 µM | 330,000 tested, 0.02% active | AID 504414, 2011;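 active = highest replicate inhibition of at least 40%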;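 also: plate controls were DMSO neutral control wells for no effect and unlabeled competitor peptide control wells for full effect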
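Read-out basis: mP drop reported as inhibition | Assay system: Tagged CAL PDZ protein CerCALP, purified | Benchmarks: Unlabelled peptide for full inhibition, DMSO wells as neutral | Schedule: 1 h incubation at room temperature before polarization reading | Buffer or medium: Sodium phosphate/NaCl buffer pH 7.4 with TCEP, IgG, Thesit | Doses: Single point, 20 µM | Measured by: Fluorescence polarization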
AI-2 QS modul = Vibrio harveyi AI-2 quorum sensing modulators, primary screen, JMH597 strain, luminescence/OD600 ratio. Vibrio harveyi JMH597 AI-2 luminescence/OD600 ratio, 9 h; stronger effect = lower value; strain lacks LuxN and CqsS sensors; 0 = neutral-control median. activity change, % at 7.5 µM. 300,000 tested, 0.4% active; in the data active = activity change below about -75%, passing the limit was not always enough;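 also: luminescence divided by OD600 gain over 9 h not by final OD600 alone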
Rce1 inh = yeast Rce1p protease inhibitors, primary screen, biochemical, fluorescence, cell-free homogeneous; yeast membranes, quenched prenylated peptide cleavage fluorescence; calls only; 290,000 tested, 0.27% active; AID 2563, 2010;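 active = fall in fluorescence gain of 50% or more versus controls, with final raw signal at or below 3038400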;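 also: plate controls were neutral control wells for no effect and wells lacking membranes for full effect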
Target sequence (Q03530 whole entry, looked up): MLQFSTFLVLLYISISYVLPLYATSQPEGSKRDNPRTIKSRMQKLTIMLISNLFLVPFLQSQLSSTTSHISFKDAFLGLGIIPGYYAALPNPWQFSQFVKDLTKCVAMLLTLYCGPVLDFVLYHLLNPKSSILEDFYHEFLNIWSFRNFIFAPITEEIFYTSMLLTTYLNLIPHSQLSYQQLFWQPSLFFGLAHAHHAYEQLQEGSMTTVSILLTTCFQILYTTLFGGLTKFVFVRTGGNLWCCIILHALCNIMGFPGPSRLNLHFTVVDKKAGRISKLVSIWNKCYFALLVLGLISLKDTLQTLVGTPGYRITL
ARNT-TACC3 inh = disruptors of ARNT/TACC3 protein interaction, primary screen, biochemical, AlphaScreen, single concentration; Transforming acidic coiled-coil-containing protein 3 (Homo sapiens), Q9Y6A5; AlphaScreen His-ARNT PAS-B/GST-TACC3 binding, luminescence; TACC3 fragment carries E629A point mutation; inhibition, % at 9.99 µM; 390,000 tested, 0.66% active;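 active = mean inhibition of replicates at least 50% and at least half of replicates each reaching 50%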;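 also: 0% = complete ARNT plus TACC3 wells and 100% = ARNT alone without TACC3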
* marks the source's active call; other numbers are inactive results; i = inactive; ? = inconclusive; · = no result given; + = active, no number. Sampled rows, rich in hits. Any-hit rate of the full collection: about 1.7%.

SMILES	CAL PDZ FP-1	CAL PDZ FP-2	AI-2 QS modul	Rce1 inh	ARNT-TACC3 inh
CC1=CC2=NC(=O)CC(C)(C(=O)N(CC(=O)NC3CCCC3)Cc3ccccc3)N2C=C1 (centres undefined)	-1	0	4	+	-4
COCCNc1nc(=S)[nH]c2cc(OC)c(OC)cc12	-4	-1	28	i	59*
CN(C)CCCn1c2c(c(SCC(=O)Nc3cccc4ccccc34)nc1=O)CCCC2	49*	-3	9	i	·
Cc1ccc(C(=O)CSc2nnc(-c3ccccc3N)n2C)cc1	37*	·	-56	i	1
O=C(Nc1nc(-c2ccccn2)cs1)c1ccc(Br)s1	-2	-1	-95*	i	·
Brc1cccc(CNCC2CCCO2)c1 (centres undefined)	5	54*	3	i	2
COc1ccccc1OCCNC(=O)c1ccc(Br)cc1	33*	·	1	i	-7
CN(C)/C=N/c1c(C#N)cnn1-c1ncnc2sc(-c3ccccc3)cc12	0	-2	15	+	-4
Cc1c(/C=N/NC(=O)c2cccnc2)c2ccccn2c1C(=O)c1ccc(F)cc1	·	·	14	i	·
Cc1cc(-c2ccco2)n(CC(=O)NCc2ccccc2)n1	·	-1	12	i	1
NNc1nc(-c2ccccc2)c2ccccc2n1	-2	-4	24	i	25
O=C(c1ccccc1)c1c[nH]c(C(=O)C(Cl)(Cl)Cl)c1	1	0	13	i	-7
O=C(O)C1Cc2ccccc2CN1S(=O)(=O)/C=C/c1ccccc1 (centres undefined)	·	-1	65	i	46*
CC1=Nc2cc(C(=O)O)ccc2Sc2ccc(C)cc21	-8	-3	-90*	i	·
Cc1cc(NC(=O)c2cc(-c3ccccc3)on2)no1	0	-1	13	i	-4
O=C(Cc1c(F)cccc1Cl)OCC(=O)N1CCc2ccccc21	·	0	·	·	·
COc1ccc(OC)c(CCNC(=O)c2sc3nc4n(c(=O)c3c2C)CCC4)c1	-10	-1	5	i	4
COc1cccc(NC(=O)Nc2cccn(Cc3ccc(C)cc3)c2=O)c1	-4	-2	21	+	-10
Cc1ccc(S(=O)(=O)N(C)C)cc1NC(=O)CSc1ncn[nH]1	34*	-1	14	i	1
O=C1OC(Cc2ccncc2)C(O)=C1C1=NCCCN1 (centres undefined)	-3	0	-2	i	-18
CCc1nc2ccccc2n1CC(O)COCC1CC=CCC1 (centres undefined)	43*	0	20	i	-1
O=C(N/N=C/c1ccccn1)c1sc2ccccc2c1Cl	-3	-4	?	i	55*
COC(=O)C[C@H]1CC[C@@H]2[C@H](COC[C@@H](O)CN2S(=O)(=O)c2ccccc2C)O1	·	·	·	·	3
O=C(Nc1cccc2ncccc12)c1cccnc1	0	0	6	+	·
O=C(COc1ccc(Cl)c2cccnc12)N1CCOCC1	115*	0	·	·	·
CN(CCCC1CCCC1)C(=O)CC1C(=O)NCCN1Cc1ccc(F)cc1 (centres undefined)	41*	-2	24	i	4
O=C(CCCN1C(=O)/C(=C/c2ccccc2)SC1=S)Nc1ccccc1O	-3	-1	3	i	20
COc1cccc(/C=N/NC(=O)Cn2ccnc2C)c1	1	-1	28	i	·
COC(=O)Cn1c(=NC(=O)c2cccc(OC)c2)sc2cc(OC)ccc21	8	-3	19	i	-6
C#CCOCCOCCOCCNc1nc(N2CCN(C(=O)[C@H](CCCCN)n3cc([C@@H](N)C(C)CC)nn3)CC2)nc(N2CCN(C(=O)[C@H](CCCCN)n3cc([C@@H](N)CO)nn3)CC2)n1 (some centres undefined)	·	·	12	i	·

Compound activity (PubChem BioAssay)
